# Measured values from publication PMC7475184 (Heliyon, 2020).
# Experiments:
# [1] = tested on: MCF7 (breast) cells; assay: Cytotoxic activity, Cell Titer 96 proliferation kit; format: cell-based, human
# In short: (§1)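 Cells grown in DMEM with 10% fetal bovine serum and 2 mM glutamine at 37 °C under 5% CO2. Test compounds at 100, 10, 1, 0.1 and 0.01 μg/mL for a dose-response curve. Viability read with a Cell Titer 96 aqueous kit by absorbance at 450 nm. Paclitaxel reference. Triplicates in three independent experiments; IC50 by regression analysis.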
# [2] = tested on: immortalized human hepatocytes (IHH); format: cell-based; conditions: for IC50, IHH: non-cancerous control cells IHH; for IC50: Homo sapiens, Hepatocyte, read-out: IC50, IHH
# In short: as §1
# [3] = tested on: HepG2 (hepatocellular) cells; assay: Cytotoxic activity, Cell Titer 96 proliferation kit; format: cell-based, human; conditions: for IC50, HepG2: HepG2 cells; for IC50: Homo sapiens, HepG2, read-out: IC50, HepG2
# In short: as §1
# [4] = tested on: A549 (lung) cells; assay: as above; format: cell-based, human; conditions: for IC50, A549: A549 cells; for IC50: Homo sapiens, A549, read-out: IC50, A549
# In short: as §1
# [5] = tested on: HeLa (cervical) cells; assay: as above; format: cell-based, human; conditions: for IC50, Hela: HeLa cells; for IC50: Homo sapiens, HeLa, read-out: IC50, Hela
# In short: as §1
# [6] = tested on: Hep3B (hepatocellular) cells; assay: as above; format: cell-based, human; conditions: for IC50, Hep3B: Hep3B cells; for IC50: Homo sapiens, Hep3B, read-out: IC50, Hep3B
# In short: as §1
# [7] = tested on: PC3 (prostate) cells; assay: Cytotoxic activity, Cell Titer 96 proliferation kit; format: cell-based, human; conditions: for IC50, PC3: PC3 cells; for IC50: Homo sapiens, PC-3, read-out: IC50, PC3
# In short: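 PC3 cells kept in RPMI-1640 at 37 °C under 5% CO2. Dose-response over 100, 10, 1, 0.1 and 0.01 μg/mL test compound. Viability measured with a Cell Titer 96 aqueous kit by absorbance at 450 nm. Paclitaxel reference. Triplicates in three independent experiments; IC50 derived by regression analysis.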
# [8] = tested on: Methicillin-Resistant Staphylococcus aureus (14–2095); assay: Antibacterial activity, microdilution method; format: cell-based; conditions: for MIC, MRSA: MDR clinical isolate, microdilution; for MIC: Staphylococcus aureus, MRSA, read-out: MIC, MRSA
# In short: (§2)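 Drug-resistant clinical isolates from a university hospital, tested by broth microdilution in Mueller Hinton medium. Test compounds at 200, 100, 50, 25, 12.5, 6.25 and 3.12 μg/mL. Levofloxacin positive control at the same concentrations; DMSO (6%–0.09%, v/v) negative control. MIC taken as the lowest concentration inhibiting bacterial growth. Three repeat experiments.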
# [9] = tested on: carbapenems-resistant Klebsiella pneumoniae NDM-1+ (14–3335); assay: Antibacterial activity, microdilution method; format: cell-based; conditions: for MIC, KPNDM-1+: MDR clinical isolate, microdilution; for MIC: Klebsiella pneumoniae, read-out: MIC, KPNDM-1+
# In short: as §2
# [10] = tested on: Escherichia coli producing extended-spectrum beta-lactamase (14–2081); assay: Antibacterial activity, microdilution method; format: cell-based; conditions: for MIC, ECPB: MDR clinical isolate, microdilution; for MIC: Escherichia coli, read-out: MIC, ECPB
# In short: as §2
# [11] = tested on: P. aeruginosa resistant to carbapenems (13–1391); assay: Antibacterial activity, microdilution method; format: cell-based, Pseudomonas aeruginosa; conditions: for MIC, PARC: MDR clinical isolate, microdilution; for MIC: Pseudomonas aeruginosa, read-out: MIC, PARC
# In short: as §2
# [12] = tested on: Vancomycin-resistant Enterococcus faecium (10–984); assay: Antibacterial activity, microdilution method; format: cell-based; conditions: for MIC, VREF: MDR clinical isolate, microdilution; for MIC: Enterococcus faecium, read-out: MIC, VREF
# In short: as §2
# [13] = tested on: Carbapenems-resistant Acinetobacter baumannii (12–666); assay: Antibacterial activity, microdilution method; format: cell-based; conditions: for MIC, CRAB: MDR clinical isolate, microdilution; for MIC: Acinetobacter baumannii, read-out: MIC, CRAB
# In short: as §2
# [14] = tested on: Linezolid-resistant Staphylococcus epidermidis (14–583); assay: Antibacterial activity, microdilution method; format: cell-based; conditions: for MIC, LRSE: MDR clinical isolate, microdilution; for MIC: Staphylococcus epidermidis, read-out: MIC, LRSE
# In short: as §2
# [15] = tested on: Klebsiella pneumoniae producer of ESBL (14–2081); assay: Antibacterial activity, microdilution method; format: cell-based; conditions: for MIC, KPPB: MDR clinical isolate, microdilution; for MIC: Klebsiella pneumoniae, read-out: MIC, KPPB
# In short: as §2
# [16] = tested on: carbapenems-resistant Klebsiella pneumoniae (OXA-48 positive); assay: Antibacterial activity, microdilution method; format: cell-based; conditions: for MIC, KPRO: MDR clinical isolate, microdilution; for MIC: Klebsiella pneumoniae, read-out: MIC, KPRO
# In short: as §2
# [17] = tested on: hepatocellular carcinoma lines; assay: Selectivity Index on hepatocellular carcinoma lines versus IHH; format: cell-based, human; conditions: HepG2 and Hep3B versus IHH
# [18] = tested on: P. aeruginosa; conditions: Vernonia auriculifera screening; ref Kiplimo et al., 2011; cited from earlier work
compound,measurement,setting,value
"CC(=O)OC[C@H]1O[C@@H](O[C@H]2CC[C@]3(C)[C@H]4CC=C5[C@@H]6[C@@H](C)[C@H](C)CC[C@]6(C)CC[C@@]5(C)[C@]4(C)CC[C@H]3C2(C)C)[C@H](OC(C)=O)[C@@H](OC(C)=O)[C@@H]1OC(C)=O [4Ac, α-amyrin tetraacetyl 3-O-β-D-glucopyranoside]","IC50, MCF7",[1],>100 µg/mL
same,"IC50, IHH",[2],>100 µg/mL
same,"IC50, HepG2",[3],>100 µg/mL
same,"IC50, A549",[4],>100 µg/mL
same,"IC50, Hela",[5],>100 µg/mL
same,"IC50, Hep3B",[6],>100 µg/mL
same,"IC50, PC3",[7],>100 µg/mL
"CC[C@H](CC[C@@H](C)[C@H]1CC[C@H]2[C@@H]3CC=C4C[C@@H](O[C@@H]5O[C@H](COC(C)=O)[C@@H](OC(C)=O)[C@H](OC(C)=O)[C@H]5OC(C)=O)CC[C@]4(C)[C@H]3CC[C@]12C)C(C)C [3Ac, β-sitosteryl β-D-tetraacetyl glucopyranoside]","MIC, MRSA",[8],>200 µg/mL
same,"MIC, KPNDM-1+",[9],>200 µg/mL
same,"MIC, ECPB",[10],>200 µg/mL
same,"MIC, PARC",[11],200 µg/mL
same,"IC50, IHH",[2],78 ± 7 µg/mL
same,"MIC, VREF",[12],200 µg/mL
same,"IC50, HepG2",[3],50 ± 3 µg/mL
same,"IC50, A549",[4],87 ± 8 µg/mL
same,"MIC, CRAB",[13],200 µg/mL
same,"MIC, LRSE",[14],>200 µg/mL
same,"MIC, KPPB",[15],>200 µg/mL
same,"IC50, Hela",[5],63 ± 7 µg/mL
same,"MIC, KPRO",[16],200 µg/mL
same,"IC50, Hep3B",[6],49 ± 4 µg/mL
same,"IC50, PC3",[7],43 ± 4 µg/mL
"CCCCCCCCCCCCCCCCCCCCCCCC(=O)OCC(O)CO (stereo not drawn) [compound 2, 2,3-dihydroxypropyl tetracosanoate]",MIC,[8],> 200 µg/mL
same,MIC,[9],200 µg/mL
same,MIC,[10],> 200 µg/mL
same,MIC,[11],200 µg/mL
same,IC50,[2],100 µg/mL
same,MIC,[12],200 µg/mL
same,IC50,[3],75 ± 6 µg/mL
same,IC50,[4],> 100 µg/mL
same,MIC,[13],200 µg/mL
same,MIC,[14],200 µg/mL
same,MIC,[15],> 200 µg/mL
same,Selectivity Index (SI) on hepatocellular carcinoma lines,[17],greater than 1
same,IC50,[5],82 ± 8 µg/mL
same,MIC,[16],200 µg/mL
same,IC50,[6],73 ± 7 µg/mL
same,IC50,[7],75 ± 5 µg/mL
"CCCCCCCCCCCCCCCCCCCCCCCC(=O)OCC(COC(C)=O)OC(C)=O (stereo not drawn) [2Ac, 3-(tetracosanoyloxy) propane-1,2-diyl diacetate]","MIC, MRSA",[8],>200 µg/mL
same,"MIC, KPNDM-1+",[9],200 µg/mL
same,"MIC, ECPB",[10],>200 µg/mL
same,"MIC, PARC",[11],200 µg/mL
same,"MIC, VREF",[12],200 µg/mL
same,"MIC, CRAB",[13],100 µg/mL
same,"MIC, LRSE",[14],200 µg/mL
same,"MIC, KPPB",[15],>200 µg/mL
same,"MIC, KPRO",[16],>200 µg/mL
"C[C@H]1COc2c(N3CCN(C)CC3)c(F)cc3c(=O)c(C(=O)O)cn1c23 [levofloxacin, reference compound]",MIC,[8],12.5 µg/mL
same,MIC,[9],> 50 µg/mL
same,MIC,[10],12.5 µg/mL
same,MIC,[11],12.5 µg/mL
same,MIC,[12],12.5 µg/mL
same,MIC,[13],12.5 µg/mL
same,MIC,[14],6.25 µg/mL
same,MIC,[15],> 50 µg/mL
same,MIC,[16],> 50 µg/mL
C[C@H]1[C@H](C)CC[C@]2(C)CC[C@]3(C)C(=CC[C@@H]4[C@@]5(C)CC[C@H](O)C(C)(C)[C@@H]5CC[C@]43C)[C@H]12 [α-amyrin],"MIC, P. aeruginosa",[18],1000 µg/mL
"CC(=O)O[C@H]1C(=O)[C@@]2(C)[C@H]([C@H](OC(=O)c3ccccc3)[C@]3(O)C[C@H](OC(=O)[C@H](O)[C@@H](NC(=O)c4ccccc4)c4ccccc4)C(C)=C1C3(C)C)[C@]1(OC(C)=O)CO[C@@H]1C[C@@H]2O [Paclitaxel, reference compound]",IC50,[2],0.0794 µg/mL
same,IC50,[3],0.064 µg/mL
same,IC50,[4],0.00512 µg/mL
same,IC50,[5],0.00478 µg/mL
same,IC50,[6],0.033 µg/mL
same,IC50,[7],0.0102 µg/mL
